Measured values pooled from the literature.
Each line is one published result; the experiments were not run side by side.
Target: Tyrosine-protein kinase Fer (FER, Homo sapiens, UniProt P16591)

COc1cc2ncnc(Nc3ccc(Oc4ccccc4)cc3C)c2cc1OC  inhibition (enzyme activity; inhibitor; 1 µM): 54%
COc1cc2nccc(Oc3ccc(NC(=S)NC(=O)c4ccccc4C)cc3)c2cc1OC  remaining activity (enzyme activity; inhibitor; 0.5 µM): 58.2%
Cc1ccc(Nc2nccc(N(C)c3ccc4c(C)n(C)nc4c3)n2)cc1S(N)(=O)=O  inhibition (enzyme activity; inhibitor; 0.3 µM): -24%
Cc1cc(NC(=O)c2cccc3cc(-c4cccc5[nH]nc(N)c45)ccc23)ccc1F  activity vs control (enzyme activity; inhibitor; 0.1 µM): 106%
CCN1CCN(Cc2ccc(NC(=O)c3ccc(C)c(/C=C/c4cnc5[nH]ccc5c4OC)c3)cc2C(F)(F)F)CC1  inhibition (target engagement in cells; inhibitor; chemoproteomics; A-375; 50 nM): -10.4%
CNC(=O)c1cc(Oc2ccc(NC(=O)Nc3ccc(Cl)c(C(F)(F)F)c3)cc2)ccn1  inhibition (enzyme activity; inhibitor; 10 µM): -30%
COc1ccc2c(c1)O[C@@H](c1ccc(OC)c(OC)c1)C[C@H]2NC(=O)C1(c2ccc3c(c2)OC(F)(F)O3)CC1  remaining binding (cell-free assay; competition with immobilised ligand; 1 µM): 100%
Cc1ccc(C(=O)Nc2ccc(CN3CCN(C)CC3)c(C(F)(F)F)c2)cc1C#Cc1cnc2cccnn12  remaining activity (enzyme activity; 23.5 nM): 94%
O=C1NC(c2ccccn2)Sc2ccccc21 (centres unmarked)  remaining binding (cell-free assay; competition with immobilised ligand; 1 µM): 84%
C[C@@H]1CCN(C(=O)CC#N)C[C@@H]1N(C)c1ncnc2[nH]ccc12  remaining signal (cell-free assay; 0.5 µM): 104%
CNC(=O)c1cc2c(Oc3ccc(NC(=O)C4(C(=O)Nc5ccc(F)cc5)CC4)cc3)ccnc2cc1OC  inhibition (enzyme activity; inhibitor; radiometric; 1 µM): 74%
Nc1ncnc2occ(-c3ccc(NC(=O)Nc4cc(C(F)(F)F)ccc4F)cc3)c12  remaining signal (cell-free assay; 20 µM): 9%
CC1=C(C#N)C(c2ccc3c(c2)c(NC(=O)c2ccccc2C)nn3C)C(C#N)=C(C)N1  remaining binding (cell-free assay; competition with immobilised ligand; 1 µM): 88%
CC/C(=N\NC(=O)NCc1cccc(O)c1)c1ccc(O)c(C)c1O  inhibition (enzyme activity; inhibitor; 0.1 µM): -2.3%
CCN(CC)CCNC(=O)c1c(C)[nH]c(/C=C2\C(=O)Nc3ccc(F)cc32)c1C  inhibition (enzyme activity; inhibitor; 10 µM): 55%
COc1ccc(C(=O)Nc2sc3c(c2C(N)=O)CCCC3)cc1OC  remaining activity (enzyme activity; inhibitor; 0.5 µM): 89.8%
CC(C)(O)[C@H]1CC[C@H](Nc2ccc3ncc(-c4cccc(C(F)(F)F)c4)n3n2)CC1  remaining activity (enzyme activity; inhibitor; 1 µM): 77.1%
O=c1c2ccccc2[nH]c(=S)n1CCN1CCC(=C(c2ccc(F)cc2)c2ccc(F)cc2)CC1  remaining activity (enzyme activity; inhibitor; 0.5 µM): 95.2%
CCN(CC)c1ccc(C2=NNC(=O)CC2C)cc1[N+](=O)[O-] (centres unmarked)  remaining activity (enzyme activity; inhibitor; 10 µM): 119%
CC(C)(C)c1nc(-c2cccc(NS(=O)(=O)c3c(F)cccc3F)c2F)c(-c2ccnc(N)n2)s1  remaining activity (enzyme activity; inhibitor; radiometric; 1 µM): 94%
O=C(O)c1ccc2c3c1cccc3c(=O)n1c3ccccc3nc21  remaining activity (enzyme activity; inhibitor; 0.5 µM): 96.5%
C[C@H](c1ccc(F)cc1)N(Cc1cccc(C(=O)O)c1)C(=O)c1cnc2ccccc2c1  remaining binding (cell-free assay; competition with immobilised ligand; 1 µM): 100%
Cc1ccc(C(=O)NCc2ccsc2)cc1C#Cc1cn(C(C)C)c2ncnc(N)c12  activity vs control (enzyme activity; inhibitor; 1 µM): 92%
O=C(N1CCS(=O)(=O)CC1)N1C[C@H](c2ccc(OC(F)(F)F)cc2)C[C@H](c2nc(C3CC3)no2)C1  remaining binding (cell-free assay; competition with immobilised ligand; 1 µM): 100%
COc1cc(Cl)c(C(=O)N[C@@H](CN[C@H]2CC[C@@H](N)CC2)Cc2ccc(C#N)cc2)cc1-c1ccc(CN[C@H](C)c2ccc(C)cc2)o1  remaining activity (enzyme activity; inhibitor; 1 µM): 96%
C[S+]([O-])c1ccc(-c2nc(-c3ccncc3)c(-c3ccc(F)cc3)[nH]2)cc1 (centres unmarked)  remaining signal (cell-free assay; 0.5 µM): 95%
Cc1c[nH]c2nccc(Oc3c(F)cc(Nc4cc(Cl)nc(N)n4)cc3F)c12  remaining binding (cell-free assay; competition with immobilised ligand; 0.1 µM): 100%
O=C(Nc1cnn(-c2csc(C(=O)NC3COC3)c2)c1)Nc1c(F)cccc1Cl  remaining activity (enzyme activity; inhibitor; 5 µM): 89.8%
CCOCCn1cc(C(=O)Nc2ccc(-n3nc(-c4cccnc4)cc3C(F)(F)F)cn2)ccc1=O  remaining binding (cell-free assay; competition with immobilised ligand; 1 µM): 100%
COc1cc(Nc2c(C#N)cnc3cc(OCCCN4CCN(C)CC4)c(OC)cc23)c(Cl)cc1Cl  remaining signal (cell-free assay; 0.5 µM): 54.6%
CO[C@@H](C)c1c(Nc2ccc([C@H](N(C)C(=O)C3CCS(=O)(=O)CC3)C(F)(F)F)cc2)cnc2cc(Cl)nn12  remaining binding (cell-free assay; competition with immobilised ligand; 1 µM): 88%
C=CC(=O)Nc1cc(Nc2nccc(Nc3cc(Cl)c(F)cc3C(C)(C)O)n2)c(OC)cc1N1CC[C@@H](N(C)C)C1  inhibition (enzyme activity; inhibitor; 1 µM): 8%
